# BB579 growth dn = reduces growth of yeast BB579 in restrictive medium. inhibition, % at 10 µM. AID 804. 0.51% of 140,000 active. S. cerevisiae BB579 growth, OD615, 48 h;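 active = inhibition above a set limit, 3 SD over the mean compound inhibition, cut at about 44% in these data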
#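 System: Saccharomyces cerevisiae DeaD strain BB579, replicative lifespan model yeast. Buffer or medium: restrictive glucose-based CSMM-D medium. Doses: one dose, 10 µM compound with 0.25% DMSO. Timing: 4 h preincubation and 48 h exposure at 30 °C. Detection: turbidity as optical density at 615 nm. Benchmarks: amphotericin B 10 µg/mL, positive.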
# RAM network inh = inhibitors of the yeast RAM network; S. cerevisiae dse1pr::URA3 reporter, 5-FOA growth OD615, 2 d; analog-sensitive cbk1-as2 kinase mutant strain; inhibition, % at 50 µM; 1.8% of 190,000 active;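 active = inhibition above a set limit, 3 SD over mean compound inhibition, cut at about 8.4% in these data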;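 also: 0% = DMSO-only wells with no growth and 100% = 10 µM 1-NA-PP1 full growth; inhibition rescues growth on 5-FOA so higher OD means more RAM inhibition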
# sdo1 growth = sdo1-depleted yeast growth rescue; S. cerevisiae sdo1-depleted JHY4D growth rescue, OD600 30 h; hits give high values; pdr5 snq2 efflux-pump mutant strain; z-score at 10 µM; 0.21% of 140,000 active;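 active = z-score above 3 at both the 24 hr and the 30 hr optical density reads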;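 also: z-score against mean and SD of all compound wells on the same plate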
# Yeast lifespan up = yeast lifespan extension | S. cerevisiae growth with nicotinamide, OD615; deaD strain in restrictive glucose medium | 0.68% of 130,000 active | AID 775 | inhibition of the nicotinamide effect, % at 10 µM;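 active = inhibition above a set limit, placed 3 SD over the median of all compounds, cut at about 26% in these data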;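 also: 0% = nicotinamide-treated wells and 100% = cells grown without nicotinamide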
#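 Test system: DeaD-strain S. cerevisiae / Buffer or medium: restrictive glucose medium / Also added: nicotinamide 1.5 mM / Doses: one concentration, 10 µM, DMSO 0.25% / Schedule: 48 h at 30 °C / Signal: OD615 measurement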
# Measles CPE = protection of cells from measles virus; Measles virus-infected cells, CPE protection, absorbance; protection (pct of control), % at 4 µM; 1.5% of 140,000 active; AID 841; in the data active = protection mostly above about 24%, no sharp cut-off; inactive = mostly below about 26%
# Active calls of the source: *; x = no result given. In the library only some 3.8% were active in any assay of this set; here they are far more common.
SMILES,BB579 growth dn,RAM network inh,sdo1 growth,Yeast lifespan up,Measles CPE
COc1cccc(C(=O)N/N=c2\sc3ccccc3n2C)c1,-3.7,0.7,1.12,-1.2,25.9*
COc1ccc(CCc2nnc(CCC(=O)NCCc3ncccc3C)o2)cc1,x,1.1,x,x,x
O=C(CCCCN1CCCCC1)c1ccc2c(c1)Cc1ccccc1-2,x,1.4,x,x,x
COCCn1c(SCC(=O)Nc2nnc(C)s2)nnc1-c1ccncc1,-6.0,-0.2,0.58,-4.0,4.8
CC1=Nc2ccccc2/C1=C/c1sc(=S)n(-c2cccc(C(=O)O)c2)c1O,x,10.0*,x,x,x
O=[N+]([O-])c1ccc(CN2CCN(Cc3c[nH]c4ccccc34)CC2)cc1,x,0.9,x,x,x
Cc1cc(C(=O)CSc2n[nH]c(N)n2)c(C)n1-c1ccccc1,-78.0,0.5,-0.02,-11.9,26.1*
Cc1nnc2sc(SCC(=O)Nc3ccc(Cl)cc3)nn2c1=O,x,3.1,x,x,x
CC(C)CC(=O)c1c[nH]c(C(=O)NCCCn2ccnc2)c1,-8.6,0.0,0.02,-4.3,12.7
COCCn1c(-c2cccc([N+](=O)[O-])c2)nc2c1c(=O)[nH]c(=O)n2Cc1ccccc1,-28.4,0.9,-0.25,3.0,27.2*
CCOc1ccc(Cc2c(Cl)nc(SC)nc2OC)cc1,4.1,9.4*,-0.19,-7.5,18.8
CCOC(=O)C1CCCCN1C(=O)CCc1c(C)nc2cc(-c3ccccc3)nn2c1C (centres undefined),47.6*,-0.3,-1.84,9.8,2.2
Cc1ccc(-c2nn(C(C)(C)C)c3ncnc(NS(=O)(=O)c4ccc([N+](=O)[O-])cc4)c23)cc1,x,0.6,x,x,x
CS(=O)(=O)c1sc2nc(-c3cccs3)cc(-c3ccccc3)c2c1N,5.6,10.7*,-1.45,-19.3,9.4
COc1ccc(Cc2nn3c(-c4ccccc4Br)nnc3s2)cc1,-33.0,1.1,-1.97,-18.0,14.6
Cc1cc(C)nc(SCc2nnc(SCC(=O)Nc3nccs3)n2Cc2ccco2)n1,-44.0,0.8,-0.04,-3.1,40.7*
O=C(N/N=C/c1cc(Br)ccc1O)C(c1ccncc1)N1CCOCC1 (centres undefined),-5.6,-0.7,0.15,35.2*,15.3
CC1(C)CC(=O)c2cnc(NCC3CCCO3)nc2C1 (centres undefined),1.6,0.1,-0.4,-4.1,29.7*
O=C(CSc1nnc(-c2cccnc2)o1)Oc1ccccc1,-30.8,0.7,0.42,-19.1,43.9*
CCOC(=O)c1nn(-c2ccc(F)cc2)c2nc(Nc3ccccc3)cc(=O)n12,-33.3,0.8,0.7,4.9,3.7
O=C(COC(=O)c1n[nH]c2ccccc12)Nc1ccc(S(=O)(=O)N2CCCC2)cc1,-40.8,3.4,0,-11.5,70.6*
Cc1cccc(NC(=O)c2sc(C)nc2C)c1,-15.9,-1.1,0.01,x,17.8
CCOC(=O)c1cccc(NC(=O)CSc2nc(N)cc(N)n2)c1,-17.9,1.6,1.76,-7.7,31.3*
CN(C)S(=O)(=O)c1cccc(NC(=O)COC(=O)c2cn(-c3ccccc3)nc2-c2ccccc2)c1,-20.3,9.1*,-0.87,4.1,12.7
Cc1ccccc1-c1ccc(=O)n(CC(=O)Nc2ccc(S(=O)(=O)N(C)C)cc2)n1,x,8.9*,x,x,x
SMILES,BB579 growth dn,RAM network inh,sdo1 growth,Yeast lifespan up,Measles CPE
COc1ccc(NC(=S)N2CCCCCC2)cc1OC,x,1.8,x,x,x
O=C1CC(=O)N(c2ccccc2)c2ccccc21,-33.2,2.2,-0.09,0.2,6.3
Cc1sc(NC(=O)CSc2nnnn2C2CCCCC2)c(C#N)c1C,-19.8,3.2,-0.56,-2.8,15.2
Cc1nc2c3ccccc3[nH]c(=O)n2n1,-33.6,0.4,0.53,x,68.2*
O=C(CSc1ccc(F)cc1)Nc1ccc(Br)cc1,x,0.6,x,x,x
N#Cc1c(Nc2ccccc2)c(/C=N/NCCO)c[nH]c1=O,x,2.5,x,x,x
O=C(c1ccc(CNS(=O)(=O)c2ccccc2)cc1)N1CCN(Cc2ccccc2)CC1,-68.8,-0.1,-0.5,-3.3,28.2*
CC12CCC(C(=O)Nc3ccccc3)(C(Br)C1=O)C2(C)C (centres undefined),-34.5,-0.1,1.06,9.6,3.1
COC(=O)/C=C1/SC(=NC(=O)c2ccccc2)NC1=O,18.8,-1.0,0.11,28.1*,8.6
CCO/C(C)=N/n1c2nc3ccccc3nc2c2c(=O)n(Cc3ccccc3Cl)c(C)nc21,-24.0,8.6*,-0.78,12.1,7.2
N#Cc1nc(Cc2ccccc2)oc1N1CCN(c2cccc(Cl)c2)CC1,-33.7,11.3*,0.3,-4.9,16.7
O=C(O)Cc1sc(-c2ccccc2Cl)nc1-c1ccccc1,x,4.4,x,x,x
CCCS(=O)(=O)N1CCC(C(=O)NCC2CCCO2)CC1 (centres undefined),-24.9,3.0,-0.23,-6.5,4.8
COc1ccc(S(=O)(=O)N(CC(=O)N2CCOCC2)Cc2ccccc2)cc1,3.2,0.1,-0.03,x,17.8
CC(=O)SC(C)CC(=O)NCc1ccccc1 (centres undefined),-4.0,1.6,-0.13,-6.3,1.7
CN(Cc1ccccc1NS(=O)(=O)c1ccc2ccccc2c1)C1CCCCC1,x,0.8,x,x,x
CC(=O)Oc1ccc2c(=O)c(N3C(=O)c4ccccc4C3=O)c(C)oc2c1,-38.7,0.5,0.43,27.8*,15.1
Cc1ccc(S(=O)(=O)N(CC(O)CN2C(=O)NC(C)(C)C2=O)c2ccccc2)cc1 (centres undefined),-19.1,2.3,0.54,-8.3,22.4
O=C(Nc1ncc(S(=O)(=O)c2ccc([N+](=O)[O-])cc2)s1)c1ccc2ccccc2c1,-40.1,8.0,-1.12,-2.1,18.6
CCc1nnc(NC(=O)CSc2nnc(-c3cccnc3)n2C)s1,x,1.4,x,x,x
O=C(O)CCCC(=O)Nc1ccccc1C(=O)N1CCOCC1,x,1.5,x,x,x
COc1ccccc1-c1ccc(=O)n(CC(=O)Nc2ccc(C(=O)N3CCCC3)cc2)n1,-33.0,1.2,1.04,-9.3,8.2
CN(Cc1nc(-c2cccs2)no1)CC(O)c1ccccc1 (centres undefined),x,-0.5,x,x,x
O=C(c1cnn(-c2ccccc2)c1)c1ccc2ccccc2c1O,-10.1,10.4*,-0.97,-10.1,18.1
CCC1C/C(=C\c2cccnc2)C(=O)/C(=C/c2cccnc2)C1 (centres undefined),-12.7,-0.8,-0.73,83.6*,0.7
SMILES,BB579 growth dn,RAM network inh,sdo1 growth,Yeast lifespan up,Measles CPE
COc1cc(/C(C)=N\NC(N)=S)cc(OC)c1OC,-4.9,2.5,1.1,3.3,34.8*
COC(=O)c1ccccc1NC(=S)NC(=O)c1ccc2ccccc2c1,-2.7,1.2,0.05,0.0,3.8
CC(=O)Nc1ccc(C(=O)OCc2ccc(F)cc2)cc1,x,1.6,x,x,x
Cc1nnc(C)n1/N=C/c1cc(Br)cc(Br)c1O,99.8*,-1.2,0.54,-30.9,3.2
C=CCOc1ccc(/C(O)=C2\C(=O)C(=O)N(CCCOC)C2c2ccc(O)c(OC)c2)cc1 (centres undefined),-14.5,5.6,1.06,-24.1,2.4
C=CCOC(=O)C1=C(C)NC(=O)NC1c1ccc(Cl)cc1 (centres undefined),-32.3,1.6,-0.24,-2.8,7.3
CCOc1cccc(OCCCCN2CCOCC2)c1,-29.7,1.6,-1.98,-0.9,79.9*

# Compound activity from PubChem.
